Results on 2 compounds are retold here after ChEMBL document CHEMBL1144116, “Tanikolide, a toxic and antifungal lactone from the marine cyanobacterium Lyngbya majuscula” (J Nat Prod, 1999).

Structures are written as SMILES. In brackets after ≈: the same amount, converted by molar mass. Activity calls are given as the source filed them. The rule behind the calls is not given here.

Data set [1] is described as follows: Toxicity against Artemia salina after 24 hrs. The following applies: in vivo, read-out: LD50. It is filed as organism-based. A digest of the protocol: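 About 15 hatched Artemia salina in ca. 0.5 mL seawater per well with sample in 50 µL EtOH plus 4.5 mL artificial seawater (total ca. 5 mL), several concentrations, duplicate samples and controls. After 24 h at 28 °C, live and dead shrimp counted under dissecting light microscope.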

A further data set concerns Biomphalaria glabrata. Briefly: Molluscicidal activity against Biomphalaria glabrata at 10 mg/mL after 24 hrs. The following applies: read-out: LD50 (the source's name). It is filed as functional. Summed up:
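Test snails: Biomphalaria glabrata. Sample stock solutions (10 mg/mL in EtOH) diluted in 10 mL distilled H2O. Snails observed after 24 h and scored dead when no heart beat was detected by dissecting light microscopy.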

The subject of data set [2] is Carassius auratus. Briefly: Norcotic effect against Carassius auratus at 10 ug/mL after 1 hr. It is filed as ADME, organism-based. To be noted: in vivo. Summed up:
(§1)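 Single goldfish (Carassius auratus) per vessel in 50 mL distilled H2O, with sample dilutions added in 50 µL EtOH. Each fish is observed for 1 h. Samples and controls are run in duplicate.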

In a further data set the test system is Candida albicans. Description: Antifungal activity against Candida albicans ATCC 14053 at 100 ug/disk by paper disk agar plate method. The class given is functional. A digest of the protocol:
(§2)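 Paper disk-agar plate diffusion with 6 mm paper disks, each loaded with 100 µg of sample. Activity is read as the diameter of the zone of inhibition around the disk.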

In the next data set the test system is Pseudomonas aeruginosa. Briefly: Antibacterial activity against Pseudomonas aeruginosa ATCC 10145 at 100 ug/disk by paper disk agar plate method. The class given is functional, organism-based. A digest of the protocol:
as §2

A further data set relates to Escherichia coli. Briefly: Antibacterial activity against Escherichia coli ATCC 11775 at 100 ug/disk by paper disk agar plate method. It is filed as functional, organism-based. A digest of the protocol:
as §2

Data set [3] relates to Salmonella enterica subsp. enterica. Briefly: Antibacterial activity against Salmonella choleraesuis subsp. choleraesuis ATCC 14028 at 100 ug/disk by paper disk agar plate method. It is filed as functional, organism-based. Summed up:
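Standard paper sensitivity disk-agar plate method with 6 mm disks. Read-out is the diameter of the inhibition zone around the disk.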

The test system of another data set is Bacillus subtilis. Briefly: Antibacterial activity against Bacillus subtilis ATCC 6051 at 100 ug/disk by paper disk agar plate method. The class given is functional, organism-based. A digest of the protocol:
as §2

In another data set the test system is Staphylococcus aureus. Briefly: Antibacterial activity against Staphylococcus aureus ATCC 12600 at 100 ug/disk by paper disk agar plate method. It is filed as functional, organism-based. A digest of the protocol: as §2
Data set [4] concerns Carassius auratus. Description: Toxicity against Carassius auratus. It is filed as organism-based. To be noted: in vivo. A digest of the protocol:
as §1

Take `CCCCCCCCCCC[C@]1(CO)CCCC(=O)O1` [TANIKOLIDE]: in data set [1], the LC50 at 24 h worked out at 3.6 µg/mL (≈ 12.7 µM). The LC50 in the data set with Biomphalaria glabrata turned out to be 9 µg/mL (≈ 31.6 µM). Moreover, the Activity result with Carassius auratus [2] is given as “Toxic”; in the data set on Carassius auratus [4], “Non-toxic”. For the same compound, the zone of inhibition at 100 µg/disc in the data set with Candida albicans (read-out: IZ) came out at 13 mm. For the same compound, the result (in the data set with Pseudomonas aeruginosa; with Escherichia coli; in data set [3]; in the data set with Bacillus subtilis; in the data set with Staphylococcus aureus) was inactive.
Consider `CCCCCCCCC[C@@]1(CO)CC[C@@H](C)C(=O)O1`, for which the outcome (in the data set with Candida albicans; in the data set with Pseudomonas aeruginosa; with Escherichia coli; in data set [3]; in the data set with Bacillus subtilis; in the data set with Staphylococcus aureus) was inactive.
